Laboratory results from ChEMBL document CHEMBL5058577, “EUbOPEN Chemogenomics Library 2 (Multiplex)” (2022).

System: HEK-293T
Experiment: Multiplex assay against HEK293T
Format: toxicity, cell-based
Details: human
Outline: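 Cells stained live at seeding with Hoechst33342, BioTracker Green Microtubule Cytoskeleton Dye, MitoTracker Red and Annexin V Alexa Fluor 680 were imaged on a CQ1 microscope at 37°C and 5% CO2 after compound addition. Their classification by CellPathfinder machine-learning gating ran from Hoechst high-intensity objects versus normal cells, to healthy, pyknosed or fragmented nuclei among normal cells, to mitotic or apoptotic among pyknosed cells. Tubulin, mitochondrial-mass and membrane-permeability phenotypes are per cents of healthy-nucleus cells.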

[1] = 12 h, 1 µM, compound concentration 1 uM, replicate 1
[2] = 12 h, 1 µM, compound concentration 1 uM, replicate 2
[3] = 12 h, 10 µM, compound concentration 10 uM, replicate 1
[4] = 12 h, 10 µM, compound concentration 10 uM, replicate 2
[5] = 24 h, 1 µM, compound concentration 1 uM, replicate 1
[6] = 24 h, 1 µM, compound concentration 1 uM, replicate 2
[7] = 24 h, 10 µM, compound concentration 10 uM, replicate 1
[8] = 24 h, 10 µM, compound concentration 10 uM, replicate 2
[9] = 48 h, 1 µM, compound concentration 1 uM, replicate 1
[10] = 48 h, 1 µM, compound concentration 1 uM, replicate 2
[11] = 48 h, 10 µM, compound concentration 10 uM, replicate 1
[12] = 48 h, 10 µM, compound concentration 10 uM, replicate 2

S=C(NCCCc1c[nH]cn1)NCCCN(Cc1ccc(Cl)c(Cl)c1)c1ccc(Br)cn1
Population Apoptotic (%) [1]: 39% | Population Fragmented Nuclei (%) [1]: 8% | Population Healthy Nuclei (%) [1]: 78% | Population Hoechst High Intensity Objects (%) [1]: 17% | Population Membrane Permeable-Phenotype (%) [1]: 0% | Population Mitochondria Different-Phenotype (%) [1]: 50% | Population Mitotic Cells (%) [1]: 60% | Population Normal (%) [1]: 82% | Population Pyknosed Nuclei (%) [1]: 13% | Population Tubulin-Different-Phenotype (%) [1]: 36% | Total Cell Count [1]: 378 | Population Apoptotic (%) [2]: 53% | Population Fragmented Nuclei (%) [2]: 5% | Population Healthy Nuclei (%) [2]: 79% | Population Hoechst High Intensity Objects (%) [2]: 6% | Population Mitochondria Different-Phenotype (%) [2]: 58% | Population Mitotic Cells (%) [2]: 46% | Population Normal (%) [2]: 93% | Population Pyknosed Nuclei (%) [2]: 14% | Population Tubulin-Different-Phenotype (%) [2]: 35% | Total Cell Count [2]: 294 | Population Apoptotic (%) [3]: 90% | Population Fragmented Nuclei (%) [3]: 4% | Population Healthy Nuclei (%) [3]: 57% | Population Hoechst High Intensity Objects (%) [3]: 33% | Population Membrane Permeable-Phenotype (%) [3]: 0% | Population Mitochondria Different-Phenotype (%) [3]: 77% | Population Mitotic Cells (%) [3]: 9% | Population Normal (%) [3]: 66% | Population Pyknosed Nuclei (%) [3]: 38% | Population Tubulin-Different-Phenotype (%) [3]: 78% | Total Cell Count [3]: 242 | Population Apoptotic (%) [4]: 77% | Population Fragmented Nuclei (%) [4]: 8% | Population Healthy Nuclei (%) [4]: 71% | Population Hoechst High Intensity Objects (%) [4]: 19% | Population Mitochondria Different-Phenotype (%) [4]: 84% | Population Mitotic Cells (%) [4]: 22% | Population Normal (%) [4]: 80% | Population Pyknosed Nuclei (%) [4]: 19% | Total Cell Count [4]: 229 | Population Apoptotic (%) [5]: 39% | Population Fragmented Nuclei (%) [5]: 10% | Population Healthy Nuclei (%) [5]: 73% | Population Hoechst High Intensity Objects (%) [5]: 22% | Population Membrane Permeable-Phenotype (%) [5]: 0% | Population Mitochondria Different-Phenotype (%) [5]: 45% | Population Mitotic Cells (%) [5]: 60% | Population Normal (%) [5]: 77% | Population Pyknosed Nuclei (%) [5]: 16% | Population Tubulin-Different-Phenotype (%) [5]: 32% | Total Cell Count [5]: 326 | Population Apoptotic (%) [6]: 41% | Population Fragmented Nuclei (%) [6]: 9% | Population Healthy Nuclei (%) [6]: 81% | Population Hoechst High Intensity Objects (%) [6]: 13% | Population Mitochondria Different-Phenotype (%) [6]: 48% | Population Mitotic Cells (%) [6]: 58% | Population Normal (%) [6]: 86% | Population Pyknosed Nuclei (%) [6]: 9% | Total Cell Count [6]: 301 | Population Apoptotic (%) [7]: 85% | Population Fragmented Nuclei (%) [7]: 11% | Population Healthy Nuclei (%) [7]: 49% | Population Hoechst High Intensity Objects (%) [7]: 48% | Population Membrane Permeable-Phenotype (%) [7]: 1% | Population Mitochondria Different-Phenotype (%) [7]: 75% | Population Mitotic Cells (%) [7]: 14% | Population Normal (%) [7]: 51% | Population Pyknosed Nuclei (%) [7]: 39% | Population Tubulin-Different-Phenotype (%) [7]: 78% | Total Cell Count [7]: 237 | Population Apoptotic (%) [8]: 82% | Population Fragmented Nuclei (%) [8]: 16% | Population Healthy Nuclei (%) [8]: 59% | Population Hoechst High Intensity Objects (%) [8]: 39% | Population Membrane Permeable-Phenotype (%) [8]: 0% | Population Mitochondria Different-Phenotype (%) [8]: 82% | Population Mitotic Cells (%) [8]: 17% | Population Normal (%) [8]: 61% | Population Pyknosed Nuclei (%) [8]: 23% | Total Cell Count [8]: 200 | Population Apoptotic (%) [9]: 47% | Population Fragmented Nuclei (%) [9]: 14% | Population Healthy Nuclei (%) [9]: 65% | Population Hoechst High Intensity Objects (%) [9]: 36% | Population Membrane Permeable-Phenotype (%) [9]: 3% | Population Mitochondria Different-Phenotype (%) [9]: 38% | Population Mitotic Cells (%) [9]: 52% | Population Normal (%) [9]: 63% | Population Pyknosed Nuclei (%) [9]: 19% | Population Tubulin-Different-Phenotype (%) [9]: 29% | Total Cell Count [9]: 307 | Population Apoptotic (%) [10]: 36% | Population Fragmented Nuclei (%) [10]: 17% | Population Healthy Nuclei (%) [10]: 73% | Population Hoechst High Intensity Objects (%) [10]: 27% | Population Membrane Permeable-Phenotype (%) [10]: 0% | Population Mitochondria Different-Phenotype (%) [10]: 32% | Population Mitotic Cells (%) [10]: 63% | Population Normal (%) [10]: 72% | Population Pyknosed Nuclei (%) [10]: 9% | Population Tubulin-Different-Phenotype (%) [10]: 19% | Total Cell Count [10]: 277 | Population Apoptotic (%) [11]: 84% | Population Fragmented Nuclei (%) [11]: 23% | Population Healthy Nuclei (%) [11]: 23% | Population Hoechst High Intensity Objects (%) [11]: 75% | Population Membrane Permeable-Phenotype (%) [11]: 0% | Population Mitochondria Different-Phenotype (%) [11]: 86% | Population Mitotic Cells (%) [11]: 15% | Population Normal (%) [11]: 24% | Population Pyknosed Nuclei (%) [11]: 52% | Population Tubulin-Different-Phenotype (%) [11]: 53% | Total Cell Count [11]: 256 | Population Apoptotic (%) [12]: 75% | Population Fragmented Nuclei (%) [12]: 21% | Population Hoechst High Intensity Objects (%) [12]: 67% | Population Mitochondria Different-Phenotype (%) [12]: 80% | Population Mitotic Cells (%) [12]: 25% | Population Normal (%) [12]: 32% | Population Pyknosed Nuclei (%) [12]: 55% | Population Tubulin-Different-Phenotype (%) [12]: 40% | Total Cell Count [12]: 203
